Experimental findings from ChEMBL document CHEMBL5661979, “Pharmacological inhibition of BMK1 suppresses tumor growth through promyelocytic leukemia protein” (Cancer Cell, 2010) are described below.

What is called IC50 is the concentration needed to halve the response being measured. A lower IC50 goes with greater potency. As a reminder, the inhibition is the relative decrease from the control value, in per cent.

Each structure is given as a SMILES string.

Assay [1] has as its target Tyrosine-protein kinase ABL (Homo sapiens, UniProt P00519+P42684). Description: Inhibition of ABL1/2 in human HeLa cells lysate pre incubated for 15 mins followed by ATP acyl phosphate probe addition and measured after 10 mins by LC-MS/MS analysis. In kind it is subcellular. In short, it runs like this:
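HeLa cell lysates (5 mg/mL total protein) were preincubated with inhibitor at 0, 0.8, 2, 10 or 50 μM for 15 min. ATP or ADP acylphosphate probe was then added (5 μM final) for 10 min, and reactions were stopped with urea. Up to four fragment ions per kinase probe-peptide were quantified by targeted MS. % inhibition was taken relative to untreated lysate. Run in duplicate.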

Assay [2] addresses Serine/threonine-protein kinase Nek7 (Homo sapiens, UniProt Q8TDX7). Description: Inhibition of NEK7 in human HeLa cells lysate pre incubated for 15 mins followed by ATP acyl phosphate probe addition and measured after 10 mins by LC-MS/MS analysis. In kind it is subcellular.
The target of assay [3] is Phosphatidylinositol 4-phosphate 3-kinase C2 domain-containing subunit beta (Homo sapiens, UniProt O00750). Put plainly: Inhibition of PIK3C2B in human HeLa cells lysate pre incubated for 15 mins followed by ATP acyl phosphate probe addition and measured after 10 mins by LC-MS/MS analysis. In kind it is subcellular.
Assay [4] addresses Serine/threonine-protein kinase PLK1 (Homo sapiens, UniProt P53350). Put plainly: Inhibition of PLK1 K2 site in human HeLa cells lysate pre incubated for 15 mins followed by ATP acyl phosphate probe addition and measured after 10 mins by LC-MS/MS analysis. In kind it is subcellular.
Assay [5] can be described thus: Inhibition of CDK5/PRKX/PRKY in human HeLa cells lysate pre incubated for 15 mins followed by ADP acyl phosphate probe addition and measured after 10 mins by LC-MS/MS analysis. In kind it is subcellular. In short, it runs like this:
(§1)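 KiNativ profiling in HeLa lysate (5 mg/mL total protein). Lysate incubated 15 min with inhibitor at 50, 10, 2, 0.8 or 0 μM. ATP or ADP acylphosphate probe then added (5 μM final) and reacted 10 min. Reaction stopped with urea and analysed by targeted MS, using up to four fragment ions per kinase peptide-probe conjugate. % inhibition taken against untreated lysate. Run in duplicate.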

The target of assay [6] is Interferon-induced, double-stranded RNA-activated protein kinase (Homo sapiens, UniProt P19525). Description: Inhibition of PKR in human HeLa cells lysate pre incubated for 15 mins followed by ADP acyl phosphate probe addition and measured after 10 mins by LC-MS/MS analysis. In kind it is subcellular.
In assay [7] the target is DNA-dependent protein kinase catalytic subunit (Homo sapiens, UniProt P78527). Description: Inhibition of PRKDC in human HeLa cells lysate pre incubated for 15 mins followed by ADP acyl phosphate probe addition and measured after 10 mins by LC-MS/MS analysis. In kind it is subcellular.
Sequence of DNA-dependent protein kinase catalytic subunit (P78527 whole entry): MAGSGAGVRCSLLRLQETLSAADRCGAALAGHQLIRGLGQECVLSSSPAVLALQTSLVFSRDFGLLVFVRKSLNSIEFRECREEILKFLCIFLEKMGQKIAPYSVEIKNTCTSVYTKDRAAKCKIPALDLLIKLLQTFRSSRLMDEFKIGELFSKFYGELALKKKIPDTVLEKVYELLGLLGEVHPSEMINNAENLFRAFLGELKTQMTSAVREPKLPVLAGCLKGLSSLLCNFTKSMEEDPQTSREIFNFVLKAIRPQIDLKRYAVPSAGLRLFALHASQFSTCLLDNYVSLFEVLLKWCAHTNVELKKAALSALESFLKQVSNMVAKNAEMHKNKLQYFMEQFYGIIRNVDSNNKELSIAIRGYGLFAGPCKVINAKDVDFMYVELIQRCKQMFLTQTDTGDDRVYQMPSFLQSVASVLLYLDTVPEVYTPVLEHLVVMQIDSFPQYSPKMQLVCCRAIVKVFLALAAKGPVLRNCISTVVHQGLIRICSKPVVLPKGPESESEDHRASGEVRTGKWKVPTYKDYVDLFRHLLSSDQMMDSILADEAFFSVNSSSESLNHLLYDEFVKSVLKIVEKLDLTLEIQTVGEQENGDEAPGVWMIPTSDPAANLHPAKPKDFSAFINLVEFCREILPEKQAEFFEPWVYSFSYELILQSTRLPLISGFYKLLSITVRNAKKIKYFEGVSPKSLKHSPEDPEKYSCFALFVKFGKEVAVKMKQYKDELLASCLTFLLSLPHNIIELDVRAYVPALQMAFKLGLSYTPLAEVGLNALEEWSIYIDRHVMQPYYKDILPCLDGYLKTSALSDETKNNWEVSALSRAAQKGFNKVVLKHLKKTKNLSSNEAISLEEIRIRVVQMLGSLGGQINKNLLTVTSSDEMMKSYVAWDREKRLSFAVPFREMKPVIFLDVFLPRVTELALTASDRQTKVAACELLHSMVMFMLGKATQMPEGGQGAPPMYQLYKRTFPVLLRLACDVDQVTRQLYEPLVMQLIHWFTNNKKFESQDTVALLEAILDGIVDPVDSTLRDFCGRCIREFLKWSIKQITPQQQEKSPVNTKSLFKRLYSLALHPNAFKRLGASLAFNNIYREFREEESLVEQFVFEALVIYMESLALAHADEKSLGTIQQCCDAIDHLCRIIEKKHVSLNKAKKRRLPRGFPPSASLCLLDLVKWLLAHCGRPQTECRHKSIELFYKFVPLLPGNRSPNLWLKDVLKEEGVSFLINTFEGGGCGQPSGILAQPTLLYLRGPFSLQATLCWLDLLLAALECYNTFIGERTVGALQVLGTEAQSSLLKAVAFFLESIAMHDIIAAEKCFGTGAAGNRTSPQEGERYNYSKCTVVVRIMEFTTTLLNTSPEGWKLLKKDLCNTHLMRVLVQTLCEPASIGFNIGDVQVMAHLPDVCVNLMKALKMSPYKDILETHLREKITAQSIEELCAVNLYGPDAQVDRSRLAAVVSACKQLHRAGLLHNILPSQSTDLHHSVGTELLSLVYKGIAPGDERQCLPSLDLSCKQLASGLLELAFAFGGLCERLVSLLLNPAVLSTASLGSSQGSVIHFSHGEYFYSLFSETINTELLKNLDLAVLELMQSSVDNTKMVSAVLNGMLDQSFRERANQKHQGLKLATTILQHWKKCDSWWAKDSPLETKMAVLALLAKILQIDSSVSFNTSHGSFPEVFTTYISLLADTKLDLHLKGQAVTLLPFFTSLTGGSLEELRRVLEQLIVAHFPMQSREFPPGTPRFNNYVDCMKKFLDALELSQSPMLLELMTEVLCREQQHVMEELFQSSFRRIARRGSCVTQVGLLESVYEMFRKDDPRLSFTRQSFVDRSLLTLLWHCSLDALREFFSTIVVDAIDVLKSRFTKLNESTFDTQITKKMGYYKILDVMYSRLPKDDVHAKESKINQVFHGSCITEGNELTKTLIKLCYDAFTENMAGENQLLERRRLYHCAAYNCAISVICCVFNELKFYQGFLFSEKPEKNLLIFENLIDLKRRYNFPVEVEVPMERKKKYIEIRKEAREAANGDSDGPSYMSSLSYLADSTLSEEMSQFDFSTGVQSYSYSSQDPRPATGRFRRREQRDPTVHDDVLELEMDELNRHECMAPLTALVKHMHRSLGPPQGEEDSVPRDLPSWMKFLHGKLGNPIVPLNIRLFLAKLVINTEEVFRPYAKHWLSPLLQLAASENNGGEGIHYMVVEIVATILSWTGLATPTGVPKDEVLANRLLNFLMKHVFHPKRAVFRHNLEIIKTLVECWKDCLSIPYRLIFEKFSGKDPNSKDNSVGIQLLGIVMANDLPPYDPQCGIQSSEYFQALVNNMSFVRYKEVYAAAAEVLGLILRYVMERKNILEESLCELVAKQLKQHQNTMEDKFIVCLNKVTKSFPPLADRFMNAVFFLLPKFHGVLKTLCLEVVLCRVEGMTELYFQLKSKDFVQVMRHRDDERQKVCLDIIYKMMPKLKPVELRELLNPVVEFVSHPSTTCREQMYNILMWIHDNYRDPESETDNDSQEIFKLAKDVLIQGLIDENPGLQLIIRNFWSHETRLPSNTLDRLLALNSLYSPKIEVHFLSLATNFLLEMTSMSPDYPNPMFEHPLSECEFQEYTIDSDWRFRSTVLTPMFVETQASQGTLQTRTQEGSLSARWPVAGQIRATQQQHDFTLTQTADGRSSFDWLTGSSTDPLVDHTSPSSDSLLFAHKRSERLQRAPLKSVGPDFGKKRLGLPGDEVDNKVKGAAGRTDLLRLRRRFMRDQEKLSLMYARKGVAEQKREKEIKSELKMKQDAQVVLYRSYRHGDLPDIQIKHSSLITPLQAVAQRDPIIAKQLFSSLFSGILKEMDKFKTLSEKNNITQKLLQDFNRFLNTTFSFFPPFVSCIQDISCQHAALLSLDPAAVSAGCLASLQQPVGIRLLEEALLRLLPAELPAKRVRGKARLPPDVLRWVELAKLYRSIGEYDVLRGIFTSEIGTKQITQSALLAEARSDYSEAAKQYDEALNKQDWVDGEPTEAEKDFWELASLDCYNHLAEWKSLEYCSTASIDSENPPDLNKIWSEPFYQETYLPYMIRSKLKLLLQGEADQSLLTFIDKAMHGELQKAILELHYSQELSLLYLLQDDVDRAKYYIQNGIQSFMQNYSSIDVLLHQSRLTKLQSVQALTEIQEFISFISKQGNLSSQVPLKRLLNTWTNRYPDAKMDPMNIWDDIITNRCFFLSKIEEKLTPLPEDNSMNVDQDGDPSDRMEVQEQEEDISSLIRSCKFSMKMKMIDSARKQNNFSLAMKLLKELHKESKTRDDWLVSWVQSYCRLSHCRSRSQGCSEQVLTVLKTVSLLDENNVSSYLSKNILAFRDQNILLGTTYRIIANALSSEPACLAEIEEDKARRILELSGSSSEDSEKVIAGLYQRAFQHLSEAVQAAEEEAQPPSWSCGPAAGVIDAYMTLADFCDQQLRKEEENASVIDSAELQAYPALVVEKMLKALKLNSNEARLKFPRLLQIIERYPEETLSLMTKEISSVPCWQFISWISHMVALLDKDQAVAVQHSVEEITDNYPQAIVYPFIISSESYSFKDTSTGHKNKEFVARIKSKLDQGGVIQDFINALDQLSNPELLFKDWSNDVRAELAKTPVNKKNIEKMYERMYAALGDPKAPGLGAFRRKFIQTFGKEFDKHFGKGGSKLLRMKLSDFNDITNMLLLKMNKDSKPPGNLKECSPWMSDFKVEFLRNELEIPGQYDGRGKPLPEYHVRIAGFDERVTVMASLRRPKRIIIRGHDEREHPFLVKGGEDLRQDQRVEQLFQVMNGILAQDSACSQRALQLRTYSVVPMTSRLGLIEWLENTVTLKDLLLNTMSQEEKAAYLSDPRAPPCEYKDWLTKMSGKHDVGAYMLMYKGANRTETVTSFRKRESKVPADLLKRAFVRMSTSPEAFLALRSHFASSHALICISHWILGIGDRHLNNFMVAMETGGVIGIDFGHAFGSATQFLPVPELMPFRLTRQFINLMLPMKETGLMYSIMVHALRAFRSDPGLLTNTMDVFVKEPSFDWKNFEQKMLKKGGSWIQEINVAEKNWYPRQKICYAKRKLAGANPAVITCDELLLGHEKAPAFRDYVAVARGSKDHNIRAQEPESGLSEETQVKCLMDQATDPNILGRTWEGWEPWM
Assay [8] has as its target Tyrosine-protein kinase Fyn (Homo sapiens, UniProt P06241). Description: Inhibition of FYN in human HeLa cells lysate at 10 uM pre incubated for 15 mins followed by ADP acyl phosphate probe addition and measured after 10 mins by LC-MS/MS analysis relative to control. Format: subcellular. Conditions: time 25.0 min.
Assay [9] concerns the target T1, Phosphorylase b kinase gamma catalytic chain, liver/testis isoform (Homo sapiens) (UniProt P15735).
T1 sequence (whole entry): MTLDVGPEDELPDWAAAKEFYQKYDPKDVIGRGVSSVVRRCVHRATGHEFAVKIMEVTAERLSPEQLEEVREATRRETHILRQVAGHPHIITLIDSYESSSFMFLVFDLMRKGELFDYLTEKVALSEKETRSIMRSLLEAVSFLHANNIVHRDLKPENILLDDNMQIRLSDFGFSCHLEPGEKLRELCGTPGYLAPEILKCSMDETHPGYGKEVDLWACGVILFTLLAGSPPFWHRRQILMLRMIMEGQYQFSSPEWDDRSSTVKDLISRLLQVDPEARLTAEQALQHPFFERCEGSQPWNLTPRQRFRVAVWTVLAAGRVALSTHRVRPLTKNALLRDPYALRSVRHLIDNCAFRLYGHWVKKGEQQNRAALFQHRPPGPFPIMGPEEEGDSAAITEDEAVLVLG
Description: Inhibition of PHKG2 in human HeLa cells lysate at 2 uM pre incubated for 15 mins followed by ADP acyl phosphate probe addition and measured after 10 mins by LC-MS/MS analysis relative to control. Conditions: time 25.0 min. Format: subcellular.

In assay [10] the target is Cyclin-dependent kinase 8/19 (Homo sapiens, UniProt P49336+Q9BWU1). Put plainly: Inhibition of CDK8/CDK11 in human HeLa cells lysate at 50 uM pre incubated for 15 mins followed by ATP acyl phosphate probe addition and measured after 10 mins by LC-MS/MS analysis relative to control. In kind it is subcellular. Conditions: time 25.0 min. In short, it runs like this:
as §1

Assay [11] in a line: Inhibition of MAP3K2/3 in human HeLa cells lysate at 50 uM pre incubated for 15 mins followed by ATP acyl phosphate probe addition and measured after 10 mins by LC-MS/MS analysis relative to control. Conditions: 25 min, condition cancer.
The target of assay [12] is Serine/threonine-protein kinase Nek1 (Homo sapiens) (UniProt Q96PY6). Put plainly: Inhibition of NEK1 in human HeLa cells lysate at 2 uM pre incubated for 15 mins followed by ATP acyl phosphate probe addition and measured after 10 mins by LC-MS/MS analysis relative to control. In kind it is subcellular. The settings on record: time 25.0 min.
Assay [13] deals with T2, Dual specificity mitogen-activated protein kinase kinase 6 (Homo sapiens) (UniProt P52564).
T2 sequence (whole entry): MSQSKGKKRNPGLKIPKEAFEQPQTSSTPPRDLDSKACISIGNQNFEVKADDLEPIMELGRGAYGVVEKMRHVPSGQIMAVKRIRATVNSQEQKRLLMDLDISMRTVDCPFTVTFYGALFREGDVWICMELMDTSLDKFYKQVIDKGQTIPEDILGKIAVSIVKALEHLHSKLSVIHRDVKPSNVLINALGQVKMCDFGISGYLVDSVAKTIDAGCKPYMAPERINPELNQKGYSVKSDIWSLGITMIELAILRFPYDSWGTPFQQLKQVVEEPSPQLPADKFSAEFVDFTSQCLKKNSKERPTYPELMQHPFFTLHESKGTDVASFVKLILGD
Description: Inhibition of MAP2K6 in human HeLa cells lysate at 2 uM pre incubated for 15 mins followed by ATP acyl phosphate probe addition and measured after 10 mins by LC-MS/MS analysis relative to control. Format: subcellular. Conditions: time 25.0 min.

The target in assay [14] is Dual specificity mitogen-activated protein kinase kinase; MEK1/2 (Homo sapiens, UniProt P36507+Q02750). Description: Inhibition of MAP2K1/MAP2K2 in human HeLa cells lysate at 2 uM pre incubated for 15 mins followed by ATP acyl phosphate probe addition and measured after 10 mins by LC-MS/MS analysis relative to control. Format: subcellular. The settings on record: time 25.0 min.

Sequence of Serine/threonine-protein kinase PLK1 (P53350 whole entry): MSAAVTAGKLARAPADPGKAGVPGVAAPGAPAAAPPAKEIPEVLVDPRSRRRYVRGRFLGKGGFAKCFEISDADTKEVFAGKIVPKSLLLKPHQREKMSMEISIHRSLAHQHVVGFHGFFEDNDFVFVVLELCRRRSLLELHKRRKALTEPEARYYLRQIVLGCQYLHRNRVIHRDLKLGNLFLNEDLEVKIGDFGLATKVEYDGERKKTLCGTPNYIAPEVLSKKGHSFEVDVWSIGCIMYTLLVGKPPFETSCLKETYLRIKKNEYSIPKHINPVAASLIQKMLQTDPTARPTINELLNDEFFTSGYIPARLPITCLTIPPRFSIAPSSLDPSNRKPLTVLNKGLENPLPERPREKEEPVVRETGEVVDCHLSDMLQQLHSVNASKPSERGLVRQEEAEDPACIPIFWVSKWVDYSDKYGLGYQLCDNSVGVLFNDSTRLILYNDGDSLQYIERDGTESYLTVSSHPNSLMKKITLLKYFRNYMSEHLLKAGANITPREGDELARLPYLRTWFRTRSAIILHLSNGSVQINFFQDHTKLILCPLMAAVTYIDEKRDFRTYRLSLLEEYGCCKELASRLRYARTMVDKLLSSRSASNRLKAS
Sequence of Serine/threonine-protein kinase Nek7 (Q8TDX7 whole entry, the tested form may be a part): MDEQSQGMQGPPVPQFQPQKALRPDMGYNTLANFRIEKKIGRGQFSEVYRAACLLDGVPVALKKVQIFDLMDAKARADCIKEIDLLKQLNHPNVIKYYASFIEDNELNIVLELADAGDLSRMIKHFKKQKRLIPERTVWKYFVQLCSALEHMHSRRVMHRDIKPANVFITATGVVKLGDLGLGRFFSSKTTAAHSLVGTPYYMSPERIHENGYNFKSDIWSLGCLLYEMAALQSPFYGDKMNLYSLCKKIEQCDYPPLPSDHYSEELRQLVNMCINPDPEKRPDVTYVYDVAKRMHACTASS

In the case of `CCOc1cc(N2CCC(O)CC2)ccc1Nc1ncc2c(n1)N(C)c1ccccc1C(=O)N2C`, the IC50 in assay [1], in assay [2], in assay [3], in assay [4], in assay [5] and in [6] was greater than 50 µM each time. This compound registered an IC50 in [7] greater than 50 µM. For the same compound, the inhibition in assay [8] was 11.9%; in assay [9], 3.4%; in assay [10] it was 7.7%; in [12] it was 6.1%; in assay [13] it was -4%; in assay [14] it was 0.6%. In addition, the inhibition at 50 µM in assay [11] is -8.7%.
